Laboratory results reported in ChEMBL document CHEMBL2412952, “2-Substituted 4-hydroxybutanamides as potential inhibitors of γ-aminobutyric acid transporters mGAT1-mGAT4: synthesis and biological evaluation” (Bioorg Med Chem, 2013).
pIC50, pKi: −log10 of the molar value. Active and inactive are the calls of the source.

Legend:
Mus musculus [1] = test: Neurotoxicity in albino Swiss CD-1 mouse assessed as motor impairment at 30 mg/kg, ip after 30 mins by rotarod test; assay type: toxicity, organism-based; set-up: dose 30 mg/kg, route intraperitoneal; conditions: in vivo, 0.5 h
Procedure, shortened: (§1)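 CD-1 mice trained 3 days on a 2 cm rotarod at 18 rpm, then tested ≥24 h later, 30 min after ip dosing, at 6, 18 and 24 rpm. Failure to stay on for 1 min counted as impairment (fallers/tested; Fisher's exact); mean time on rod also recorded (ANOVA/Dunnett); 8 mice per group.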

Mus musculus [2] = test: Neurotoxicity in albino Swiss CD-1 mouse assessed as mean time spent on the rotarod with 24 rpm at 30 mg/kg, ip after 30 mins by rotarod test (reference value: 60.0 +/- 0.0 seconds); assay type: toxicity, organism-based; set-up: dose 30 mg/kg, route intraperitoneal; conditions: in vivo, 0.5 h; procedure, shortened: as §1
Mus musculus [3] = test: Neurotoxicity in albino Swiss CD-1 mouse assessed as mean time spent on the rotarod with 18 rpm at 30 mg/kg, ip after 30 mins by rotarod test (reference value: 60.0 +/- 0.0 seconds); assay type: toxicity, organism-based; set-up: dose 30 mg/kg, route intraperitoneal; conditions: in vivo, 0.5 h; procedure, shortened: as §1
Mus musculus [4] = test: Neurotoxicity in albino Swiss CD-1 mouse assessed as mean time spent on the rotarod with 6 rpm at 30 mg/kg, ip after 30 mins by rotarod test (reference value: 60.0 +/- 0.0 seconds); assay type: toxicity, organism-based; set-up: dose 30 mg/kg, route intraperitoneal; conditions: in vivo, 0.5 h; procedure, shortened: as §1
Mus musculus [5] = test: Antinociceptive activity against formalin-induced inflammatory pain in albino Swiss CD-1 mouse assessed as duration of licking response at 30 mg/kg, ip administered 30 mins prior to formalin challenge measured for 15 to 30 mins (reference value: 111.6 +/- 17.1 seconds); assay type: functional; conditions: route intraperitoneal
Procedure, shortened: (§2)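 Male CD-1 mice, 18–25 g, 6–12 per dose; compound suspended in 0.5% methylcellulose, given ip 30 min before 20 µl of 5% formalin intraplantar into right hind paw. Time spent licking the injected paw scored blind at 0–5 min and 15–30 min. Reduction versus vehicle-treated mice; ED50 by log-probit; mean ± SEM, ANOVA/Dunnett or t-test.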

Mus musculus [6] = test: Antinociceptive activity against formalin-induced inflammatory pain in albino Swiss CD-1 mouse assessed as duration of licking response at 15 mg/kg, ip administered 30 mins prior to formalin challenge measured for 15 to 30 mins (reference value: 111.6 +/- 17.1 seconds); assay type: functional; conditions: route intraperitoneal; procedure, shortened: as §2
Mus musculus [7] = test: Antinociceptive activity against formalin-induced inflammatory pain in albino Swiss CD-1 mouse assessed as duration of licking response at 7.5 mg/kg, ip administered 30 mins prior to formalin challenge measured for 15 to 30 mins (reference value: 111.6 +/- 17.1 seconds); assay type: functional; conditions: route intraperitoneal; procedure, shortened: as §2
Mus musculus [8] = test: Antinociceptive activity against formalin-induced inflammatory pain in albino Swiss CD-1 mouse assessed as duration of licking response at 30 mg/kg, ip administered 30 mins prior to formalin challenge measured up to 5 mins (reference value: 55.4 +/- 6.6 seconds); assay type: functional; conditions: route intraperitoneal; procedure, shortened: as §2
Mus musculus [9] = test: Antinociceptive activity against formalin-induced inflammatory pain in albino Swiss CD-1 mouse assessed as duration of licking response at 15 mg/kg, ip administered 30 mins prior to formalin challenge measured up to 5 mins (reference value: 55.4 +/- 6.6 seconds); assay type: functional; conditions: route intraperitoneal; procedure, shortened: as §2
Mus musculus [10] = test: Antinociceptive activity against formalin-induced inflammatory pain in albino Swiss CD-1 mouse assessed as duration of licking response at 7.5 mg/kg, ip administered 30 mins prior to formalin challenge measured up to 5 mins (reference value: 55.4 +/- 6.6 seconds); assay type: functional; conditions: route intraperitoneal; procedure, shortened: as §2
Mus musculus [11] = test: Analgesic activity in albino Swiss CD-1 mouse assessed as reduction in formalin-induced inflammatory pain at 30 mg/kg, ip administered 30 mins prior to formalin challenge measured for 15 to 30 mins relative to control; assay type: functional; set-up: scale not given: the % may be the effect or the level left; conditions: route intraperitoneal; procedure, shortened: as §2
Mus musculus [12] = test: Analgesic activity in albino Swiss CD-1 mouse assessed as reduction in formalin-induced inflammatory pain at 15 mg/kg, ip administered 30 mins prior to formalin challenge measured for 15 to 30 mins relative to control; assay type: functional; set-up: scale not given: the % may be the effect or the level left; conditions: route intraperitoneal; procedure, shortened: as §2
Mus musculus [13] = test: Analgesic activity in albino Swiss CD-1 mouse assessed as reduction in formalin-induced inflammatory pain at 15 mg/kg, ip administered 30 mins prior to formalin challenge measured up to 5 mins relative to control; assay type: functional; procedure, shortened: as §2
Mus musculus [14] = test: Analgesic activity in albino Swiss CD-1 mouse assessed as reduction in formalin-induced inflammatory pain at 7.5 mg/kg, ip administered 30 mins prior to formalin challenge measured up to 5 mins relative to control; assay type: functional; procedure, shortened: as §2
Mus musculus [15] = test: Analgesic activity in albino Swiss CD-1 mouse assessed as reduction in formalin-induced inflammatory pain at 30 mg/kg, ip administered 30 mins prior to formalin challenge measured up to 5 mins relative to control; assay type: functional; procedure, shortened: as §2
Mus musculus [16] = test: Analgesic activity in albino Swiss CD-1 mouse assessed as reduction in formalin-induced inflammatory pain at 7.5 mg/kg, ip administered 30 mins prior to formalin challenge measured for 15 to 30 mins relative to control; assay type: functional; set-up: scale not given: the % may be the effect or the level left; conditions: route intraperitoneal; procedure, shortened: as §2
Mus musculus [17] = test: Analgesic effect in ip dosed albino Swiss CD-1 mouse assessed as inhibition of acetic acid-induced writhing administered 30 mins prior to acetic acid challenge measured for 30 mins; assay type: functional; conditions: albino Swiss CD-1, ip
Procedure, shortened: (§3)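 Male CD-1 mice (18–25 g), habituated 30 min in beakers, dosed ip (0.5% methylcellulose, 10 ml/kg) 30 min before ip 0.9% acetic acid in saline (10 ml/kg). Writhes counted for 30 min by blinded observers. Effect is % reduction versus vehicle group; ED50 by log-probit; mean ± SEM.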

Mus musculus [18] = test: Analgesic effect in albino Swiss CD-1 mouse assessed as inhibition of acetic acid-induced writhing at 20 mg/kg, ip administered 30 mins prior to acetic acid challenge measured for 30 mins relative to control; assay type: functional; set-up: scale not given: the % may be the effect or the level left; conditions: route intraperitoneal; procedure, shortened: as §3
Mus musculus [19] = test: Analgesic effect in albino Swiss CD-1 mouse assessed as inhibition of acetic acid-induced writhing at 15 mg/kg, ip administered 30 mins prior to acetic acid challenge measured for 30 mins relative to control; assay type: functional; set-up: scale not given: the % may be the effect or the level left; conditions: route intraperitoneal; procedure, shortened: as §3
Mus musculus [20] = test: Analgesic effect in albino Swiss CD-1 mouse assessed as inhibition of acetic acid-induced writhing at 30 mg/kg, ip administered 30 mins prior to acetic acid challenge measured for 30 mins relative to control; assay type: functional; set-up: scale not given: the % may be the effect or the level left; conditions: route intraperitoneal; procedure, shortened: as §3
[21] = Inhibition of mouse GAT4-mediated [3H]GABA uptake stably transfected in HEK293 cells; assay type: cell-based
[22] = target: T1, Sodium- and chloride-dependent GABA transporter 1 (Mus musculus, UniProt P31648); test: Binding affinity to mouse GAT1 stably transfected in HEK293 cells by NO-711 binding assay; assay type: cell-based
[23] = target: T1, Sodium- and chloride-dependent GABA transporter 1; test: Inhibition of mouse GAT1-mediated [3H]GABA uptake stably transfected in HEK293 cells; assay type: cell-based
Mus musculus [24] = test: Antinociceptive activity in albino Swiss CD-1 mouse assessed as prolongation of latency time at 30 mg/kg, ip administered 30 mins prior to test by hot plate test; assay type: functional, organism-based; set-up: dose 30 mg/kg
Procedure, shortened: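 Male CD-1 mice given compound ip in 0.5% methylcellulose 30 min before placement on a plate held at 55–56 °C. Latency to hind-paw licking or jumping timed, 30 s cut-off. Compared with vehicle by ANOVA.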

Mus musculus [25] = test: Analgesic activity in ip dosed albino Swiss CD-1 mouse assessed as reduction in formalin-induced inflammatory pain administered 30 mins prior to formalin challenge measured for 15 to 30 mins; assay type: functional; conditions: albino Swiss CD-1, ip; procedure, shortened: as §2
Mus musculus [26] = test: Analgesic activity in ip dosed albino Swiss CD-1 mouse assessed as reduction in formalin-induced inflammatory pain administered 30 mins prior to formalin challenge measured up to 5 mins; assay type: functional; conditions: albino Swiss CD-1, ip; procedure, shortened: as §2
Mus musculus [27] = test: Antinociceptive activity against formalin-induced inflammatory pain in albino Swiss CD-1 mouse assessed as duration of licking response at 30 mg/kg, ip administered 30 mins prior to formalin challenge measured for 15 to 30 mins (reference value: 78.8 +/- 15.9 seconds); assay type: functional; conditions: route intraperitoneal; procedure, shortened: as §2
Mus musculus [28] = test: Antinociceptive activity against formalin-induced inflammatory pain in albino Swiss CD-1 mouse assessed as duration of licking response at 30 mg/kg, ip administered 30 mins prior to formalin challenge measured up to 5 mins (reference value: 34.8 +/- 9.4 seconds); assay type: functional; conditions: route intraperitoneal; procedure, shortened: as §2
Mus musculus [29] = test: Analgesic effect in albino Swiss CD-1 mouse assessed as inhibition of acetic acid-induced writhing at 7.5 mg/kg, ip administered 30 mins prior to acetic acid challenge measured for 30 mins relative to control; assay type: functional; set-up: scale not given: the % may be the effect or the level left; conditions: route intraperitoneal; procedure, shortened: as §3
Mus musculus [30] = test: Analgesic effect in albino Swiss CD-1 mouse assessed as inhibition of acetic acid-induced writhing at 3.75 mg/kg, ip administered 30 mins prior to acetic acid challenge measured for 30 mins relative to control; assay type: functional; set-up: scale not given: the % may be the effect or the level left; conditions: route intraperitoneal; procedure, shortened: as §3

SMILES	Activity (Mus musculus [1])	Time (Mus musculus [2]) [s]	Time (Mus musculus [3]) [s]	Time (Mus musculus [4]) [s]	Time (Mus musculus [5]) [s]	Time (Mus musculus [6]) [s]	Time (Mus musculus [7]) [s]	Time (Mus musculus [8]) [s]	Time (Mus musculus [9]) [s]	Time (Mus musculus [10]) [s]	Activity (Mus musculus [11]) [%]	Activity (Mus musculus [12]) [%]	Activity (Mus musculus [15])	Activity (Mus musculus [16]) [%]	ED50 (Mus musculus [17]) [mg/kg]	Activity (Mus musculus [19]) [%]	Activity (Mus musculus [20]) [%]	pIC50 [21]	pKi [22]	Activity (Mus musculus [24])	also measured
O=C(NCc1ccc(F)cc1)C(CCO)N1CCC(=C(c2ccccc2)c2ccccc2)CC1 (centres undefined)	Non-toxic	60	60	60	24	17.8	30.9	58.1	50.4	59.9	78.5	84.1	inactive	72.3	18.1	28.9	79.4	4.58	4.94	inactive	Activity (Mus musculus [13]): inactive; Activity (Mus musculus [14]): inactive; Activity (Mus musculus [18]): 69.9%; pIC50 [23]: 5.01
O=C(NCc1ccccc1)C(CCO)N1CCC(=C(c2ccccc2)c2ccccc2)CC1 (centres undefined)	Non-toxic	60	60	60	16.3	39.6	75.1	27.7	31	39	85.4	64.5		32.7			29.8	4.48	5.04	inactive	ED50 (Mus musculus [25]): 11.1 mg/kg; Activity (Mus musculus [13]; route intraperitoneal): 44%; Activity (Mus musculus [14]; route intraperitoneal): 29.6%; Activity (Mus musculus [15]; route intraperitoneal): 50%; ED50 (Mus musculus [26]): 27.1 mg/kg; pIC50 [23]: 4.83
COc1ccc(C(OCCN2CCC[C@H](C(=O)O)C2)(c2ccc(OC)cc2)c2ccc(OC)cc2)cc1		59	56.3	59.6							39.5		inactive		7.1	70.5				inactive	Time (Mus musculus [27]): 47.7 s; Time (Mus musculus [28]): 35.6 s; Activity (Mus musculus [29]): 62.7%; Activity (Mus musculus [30]): 23.3%
